Experimental findings from ChEMBL document CHEMBL1128283, “Novel modified carboxy terminal fragments of neuropeptide Y with high affinity for Y2-type receptors and potent functional antagonism at a Y1-type receptor” (J Med Chem, 1995) are described below.

Some results are limits rather than exact numbers.

Assay [1] concerns the target T1, Neuropeptide Y receptor type 2 (Rattus norvegicus, UniProt Q9ERC0).
T1 sequence (Q9ERC0 whole entry): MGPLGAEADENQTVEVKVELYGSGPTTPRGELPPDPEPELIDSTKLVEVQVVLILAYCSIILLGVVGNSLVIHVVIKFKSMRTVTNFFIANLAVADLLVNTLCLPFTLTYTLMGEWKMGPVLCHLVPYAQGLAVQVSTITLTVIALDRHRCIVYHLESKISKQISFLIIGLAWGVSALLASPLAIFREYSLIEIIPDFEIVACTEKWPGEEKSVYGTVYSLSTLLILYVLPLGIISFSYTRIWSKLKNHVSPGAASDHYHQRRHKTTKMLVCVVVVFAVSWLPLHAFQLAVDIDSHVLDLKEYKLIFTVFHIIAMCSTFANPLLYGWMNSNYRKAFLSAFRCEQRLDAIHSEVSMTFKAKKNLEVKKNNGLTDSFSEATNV
The assay can be described thus: 50% displacement of specifically bound [3H]NPY2 from rat brain membranes. In kind it is cell membranes, Membrane.

The subject of assay [2] is HEL. The assay is described as follows: (§1) Inhibition of NPY1-induced ([Ca2+]) release in HEL cell was determined at 100 nM. Also on record: scale not given: the % may be the effect or the level left. In kind it is functional, Homo sapiens. The method, boiled down:
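HEL cells loaded with fura-2 and kept in suspension; calcium read as the 340/380 nm ratio. Peptide tested at 100 nM, added 30 s before NPY. Agonist activity expressed as percent of the response to 100 nM NPY. Inhibition measured against the 5 nM NPY response.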

The test system of assay [3] is HEL. The assay is described as follows: Inhibition of NPY-induced ([Ca2+]) release in HEL cell was determined. The class given is functional, cell-based. Particulars: Homo sapiens.
Assay [4] has as its system HEL. The assay is described as §1. The class given is functional. Particulars: Homo sapiens, read-out: ED50 (the source's name).

H-YINPIYRLRY-NH2 [listing 1 of 2 here]: in assay [1], the IC50 (usually the concentration that inhibits the measured activity by half) worked out at 44 nM.

Turning to H-NLIYRLRY-NH2, the half-inhibitory concentration (IC50) in assay [1] amounted to 310 nM.

Turning to H-LIYRLRY-NH2, the half-maximal inhibitory concentration (IC50) in assay [1] turned out to be 400 nM.

In turn, H-TRQRY-NH2 yielded a concentration for half-maximal inhibition (IC50) in assay [1] of more than 100000 nM.

With “H-RHYINLITRQRY-NH2 [listing 1 of 2 here]”, the Activity in assay [2] turned out to be 0%.

Consider H-YINPIYRLRY-NH2 [listing 2 of 2 here], for which, in assay [3], the half-inhibitory concentration (IC50) is 100 nM.

As for H-IYRLRY-NH2, the 50% inhibitory concentration (IC50) in assay [1] stood at 2950 nM.

Substance H-YINLITRQRY-NH2 gave an IC50 in assay [1] of 30000 nM. The substance also displayed an Activity in assay [2] of 0%.

Turning to H-YINLIYRLRY-NH2, in assay [1], the IC50 worked out at 8 nM. In addition, in assay [4], the EC50 came to 8.8 nM.

In assay [1], H-RHYINLIYRLRY-NH2 registered an IC50 of 12 nM. This substance had an Activity in assay [2] of 100%.

H-INPIYRLRY-NH2: the values for the IC50 in assay [3] and in assay [1] were 9 nM and 174 nM, respectively.

Take “H-RHYINLITRQRY-NH2 [listing 2 of 2 here]”: the IC50 in assay [1] stood at 1300 nM.

In assay [1], H-HYINLIYRLRY-NH2 showed an IC50 of 12 nM. For the same substance, the Activity in assay [2] came out at 100%.

In assay [1], H-INLIYRLRY-NH2 [listing 1 of 2 here] gave a 50% inhibitory concentration (IC50) of 37 nM.

As to H-INLIYRLRY-NH2 [listing 2 of 2 here], the Activity in assay [2] is listed as 33%.

In assay [1], H-YINLITRLY-NH2 gave a 50% inhibitory concentration (IC50) of 2100 nM. For the same substance, the Activity in assay [2] turned out to be 0%.
